Measurements from ChEMBL document CHEMBL3414427, “Structure-activity relationships of 3-O-β-chacotriosyl ursolic acid derivatives as novel H5N1 entry inhibitors” (Eur J Med Chem, 2015).
Active and inactive are the calls of the source. The rule behind the calls is not given here.

Key:
cells = format: functional, cell-based, Influenza A virus (A/Thailand/Kan353/2004(H5N1)); conditions: Influenza A virus, MDCK, 48 h
[1] = Cytotoxicity against MDCK cells; format: cell-based, Canis lupus familiaris; conditions: dog
Summary of the method: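 MDCK cells (ATCC) grown in DMEM containing glutamine, supplemented with 10% fetal calf serum. CC50 is the mean of three independent assays.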

[2] = target: Neuraminidase (Influenza A virus) (UniProt A5Z252); assay: Inhibition of Influenza A virus (H5N1) neuraminidase N1 at 20 microg/ml after 30 mins by fluorescence based assay
Summary of the method: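 Fluorescence-based kit assay with purified N1-type neuraminidase in detection buffer. Test compound was added, then neuraminidase substrate. Incubated at 37 °C for 30 min; fluorescence read at excitation 340 nm and emission 535 nm.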

[3] = tested on: Vesicular stomatitis virus; assay: Antiviral activity against VSV-G enveloped pseudovirus; format: functional, organism-based
Summary of the method: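 VSV-G pseudotyped particles (negative control), incubated with compound instead of H5N1 pseudovirus. MDCK cells (ATCC; DMEM with glutamine plus 10% FCS), seeded at 10⁴/well and grown overnight, then infected and incubated a further 48 h. Cells were PBS-washed and lysed, and luciferase activity was read by luminometer after adding substrate.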

| SMILES | IC50 (cells) [µM] | CC50 [1] [µM] | inhibition [2] | inhibition [3] |
| --- | --- | --- | --- | --- |
| C[C@H]1[C@H](C)CC[C@]2(C(=O)OC3CCCC3)CC[C@]3(C)C(=CC[C@@H]4[C@@]5(C)CC[C@H](O[C@@H]6O[C@H](CO)[C@@H](O[C@@H]7O[C@@H](C)[C@H](O)[C@@H](O)[C@H]7O)[C@H](O)[C@H]6O[C@@H]6O[C@@H](C)[C@H](O)[C@@H](O)[C@H]6O)C(C)(C)[C@@H]5CC[C@]43C)[C@H]12 | 4.91 | 24.2 |  |  |
| COC(=O)[C@]12CC[C@@H](C)[C@H](C)[C@H]1C1=CC[C@@H]3[C@@]4(C)CC[C@H](O[C@@H]5O[C@H](CO)[C@@H](O[C@@H]6O[C@@H](C)[C@H](O)[C@@H](O)[C@H]6O)[C@H](O)[C@H]5O[C@@H]5O[C@@H](C)[C@H](O)[C@@H](O)[C@H]5O)C(C)(C)[C@@H]4CC[C@@]3(C)[C@]1(C)CC2 | 1.02 | 13 | inactive | inactive |
| C[C@H]1[C@H](C)CC[C@]2(C(=O)N(C)C)CC[C@]3(C)C(=CC[C@@H]4[C@@]5(C)CC[C@H](O[C@@H]6O[C@H](CO)[C@@H](O[C@@H]7O[C@@H](C)[C@H](O)[C@@H](O)[C@H]7O)[C@H](O)[C@H]6O[C@@H]6O[C@@H](C)[C@H](O)[C@@H](O)[C@H]6O)C(C)(C)[C@@H]5CC[C@]43C)[C@H]12 | 0.98 | 48.6 | inactive | inactive |
| C[C@H]1[C@H](C)CC[C@]2(C(=O)O)CC[C@]3(C)C(=CC[C@@H]4[C@@]5(C)CC[C@H](O[C@@H]6O[C@H](CO)[C@@H](O[C@@H]7O[C@@H](C)[C@H](O)[C@@H](O)[C@H]7O)[C@H](O)[C@H]6O[C@@H]6O[C@@H](C)[C@H](O)[C@@H](O)[C@H]6O)C(C)(C)[C@@H]5CC[C@]43C)[C@H]12 | 10.1 | 26.2 |  |  |
| CNC(=O)[C@]12CC[C@@H](C)[C@H](C)[C@H]1C1=CC[C@@H]3[C@@]4(C)CC[C@H](O[C@@H]5O[C@H](CO)[C@@H](O[C@@H]6O[C@@H](C)[C@H](O)[C@@H](O)[C@H]6O)[C@H](O)[C@H]5O[C@@H]5O[C@@H](C)[C@H](O)[C@@H](O)[C@H]5O)C(C)(C)[C@@H]4CC[C@@]3(C)[C@]1(C)CC2 | 22.5 | > 200 |  |  |
| CCOC(=O)[C@]12CC[C@@H](C)[C@H](C)[C@H]1C1=CC[C@@H]3[C@@]4(C)CC[C@H](O[C@@H]5O[C@H](CO)[C@@H](O[C@@H]6O[C@@H](C)[C@H](O)[C@@H](O)[C@H]6O)[C@H](O)[C@H]5O[C@@H]5O[C@@H](C)[C@H](O)[C@@H](O)[C@H]5O)C(C)(C)[C@@H]4CC[C@@]3(C)[C@]1(C)CC2 | 1.16 | 19.1 |  |  |
| COC(=O)[C@]12CC[C@@H](C)[C@H](C)[C@H]1C1=CC[C@@H]3[C@@]4(C)CC[C@@H](O[C@@H]5O[C@H](CO)[C@@H](O[C@@H]6O[C@@H](C)[C@H](O)[C@@H](O)[C@H]6O)[C@H](O)[C@H]5O[C@@H]5O[C@@H](C)[C@H](O)[C@@H](O)[C@H]5O)C(C)(C)[C@@H]4CC[C@@]3(C)[C@]1(C)CC2 | 1.33 | > 200 | inactive | inactive |
| CCCOC(=O)[C@]12CC[C@@H](C)[C@H](C)[C@H]1C1=CC[C@@H]3[C@@]4(C)CC[C@H](O[C@@H]5O[C@H](CO)[C@@H](O[C@@H]6O[C@@H](C)[C@H](O)[C@@H](O)[C@H]6O)[C@H](O)[C@H]5O[C@@H]5O[C@@H](C)[C@H](O)[C@@H](O)[C@H]5O)C(C)(C)[C@@H]4CC[C@@]3(C)[C@]1(C)CC2 | 2.3 | 19.2 |  |  |
| COC(=O)[C@]12CC[C@@H](C)[C@H](C)[C@H]1C1=CC(=O)[C@@H]3[C@@]4(C)CC[C@H](O[C@@H]5O[C@H](CO)[C@@H](O[C@@H]6O[C@@H](C)[C@H](O)[C@@H](O)[C@H]6O)[C@H](O)[C@H]5O[C@@H]5O[C@@H](C)[C@H](O)[C@@H](O)[C@H]5O)C(C)(C)[C@@H]4CC[C@@]3(C)[C@]1(C)CC2 | 5.68 | 38.4 |  |  |
| CCCCCOC(=O)[C@]12CC[C@@H](C)[C@H](C)[C@H]1C1=CC[C@@H]3[C@@]4(C)CC[C@H](O[C@@H]5O[C@H](CO)[C@@H](O[C@@H]6O[C@@H](C)[C@H](O)[C@@H](O)[C@H]6O)[C@H](O)[C@H]5O[C@@H]5O[C@@H](C)[C@H](O)[C@@H](O)[C@H]5O)C(C)(C)[C@@H]4CC[C@@]3(C)[C@]1(C)CC2 | 3.72 | 20.1 |  |  |
| C=C(C)[C@@H]1CC[C@]2(C(=O)OC)CC[C@]3(C)[C@H](CC[C@@H]4[C@@]5(C)CC[C@H](O[C@@H]6O[C@H](CO)[C@@H](O[C@@H]7O[C@@H](C)[C@H](O)[C@@H](O)[C@H]7O)[C@H](O)[C@H]6O[C@@H]6O[C@@H](C)[C@H](O)[C@@H](O)[C@H]6O)C(C)(C)[C@@H]5CC[C@]43C)[C@H]12 | 2.08 | 33.9 |  |  |
| O=C(NCCN1CCCCC1)c1cc(F)cc(C(F)(F)F)c1 | 4.45 | 1480 |  |  |
| COC(=O)[C@@]1(C)CC[C@]2(C)CC[C@]3(C)C(=CC(=O)[C@@H]4[C@@]5(C)CC[C@H](O[C@@H]6O[C@H](CO)[C@@H](O[C@@H]7O[C@@H](C)[C@H](O)[C@@H](O)[C@H]7O)[C@H](O)[C@H]6O[C@@H]6O[C@@H](C)[C@H](O)[C@@H](O)[C@H]6O)C(C)(C)[C@@H]5CC[C@]43C)[C@@H]2C1 | 4.93 | 17.1 |  |  |
| CCN(CC)C(=O)[C@]12CC[C@@H](C)[C@H](C)[C@H]1C1=CC[C@@H]3[C@@]4(C)CC[C@H](O[C@@H]5O[C@H](CO)[C@@H](O[C@@H]6O[C@@H](C)[C@H](O)[C@@H](O)[C@H]6O)[C@H](O)[C@H]5O[C@@H]5O[C@@H](C)[C@H](O)[C@@H](O)[C@H]5O)C(C)(C)[C@@H]4CC[C@@]3(C)[C@]1(C)CC2 | 1.41 | 47 |  |  |
| C=CCOC(=O)[C@]12CC[C@@H](C)[C@H](C)[C@H]1C1=CC[C@@H]3[C@@]4(C)CC[C@H](O[C@@H]5O[C@H](CO)[C@@H](O[C@@H]6O[C@@H](C)[C@H](O)[C@@H](O)[C@H]6O)[C@H](O)[C@H]5O[C@@H]5O[C@@H](C)[C@H](O)[C@@H](O)[C@H]5O)C(C)(C)[C@@H]4CC[C@@]3(C)[C@]1(C)CC2 | 34 | 21.8 |  |  |
| COC(=O)[C@]12CCC(C)(C)C[C@H]1C1=CC[C@@H]3[C@@]4(C)CC[C@H](O[C@@H]5O[C@H](CO)[C@@H](O[C@@H]6O[C@@H](C)[C@H](O)[C@@H](O)[C@H]6O)[C@H](O)[C@H]5O[C@@H]5O[C@@H](C)[C@H](O)[C@@H](O)[C@H]5O)C(C)(C)[C@@H]4CC[C@@]3(C)[C@]1(C)CC2 | 3.74 | 16.9 |  |  |
